Assay results taken from article PMC4529374 (Pharmaceutical research, 2015).
Converted amounts (≈) assume the structure as drawn.

How the values were obtained:
HIV-1 = conditions: read-out: EC50 of CSIC; cited from earlier work
[1] = In vitro cytotoxicity, MTT assay; type: cell-based; conditions: human, HEC-1A cells
Method in brief: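 HEC-1A cells were grown in McCoy's 5A with 10% FBS and penicillin/streptomycin at 37°C, 5% CO2, then seeded at 1×10⁴ cells/well. After 24 h, free drug (5 ng/ml–50 µg/ml) or film at the equivalent dose, or placebo film, was added for 24 h. MTT (5 mg/ml stock) was added in fresh medium for 3 h at 37°C. Formazan was dissolved in DMSO and absorbance read at 595 nm.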

[2] = EFdA/CSIC stability in the film polymer solution; type: physicochemical; conditions: 25°C/65% R.H. and 40°C/75% R.H., 4 weeks
Method in brief: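 Drug-loaded aqueous PVA (7%, w/w) film-casting solution, about 0.5 ml per vial, was sealed against evaporation and light. EFdA: Zorbax C18, 0.4% phosphoric acid/methanol gradient, 0.8 ml/min, UV 260 nm. CSIC: Gemini C18, acetonitrile-0.075% TFA (40:60), 1.2 ml/min, UV 302 nm.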

[3] = CSIC solubility in water and solubilizer solutions; type: physicochemical; conditions: water
Method in brief: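 Excess CSIC was rotated at moderate speed in the solubilizer solutions at ambient temperature for 120 h. The mixture was filtered through a 0.2 µm membrane, and the filtrate was assayed by HPLC. HPLC conditions: Gemini C18 column, isocratic acetonitrile-0.075% (v/v) TFA (40:60) at 1.2 ml/min, UV detection at 302 nm, room temperature, total peak area against a linear least-squares calibration. LOQ was 0.5 µg/ml.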

Row | Compound | EC50 (HIV-1) | CC50 at 24 h [1] | loss of drug content in film polymer solution [2] | solubility [3]
1 | NC(=O)c1[nH]c2ccc(Cl)cc2c1S(=O)(=O)c1ccccc1 [CSIC, 5-chloro-3-phenylsulfonylindole-2-carboxamide] | 1.2 nM | 11.4 ± 2.8 µg/mL (≈ 34.1 µM) | No loss of drug content | < 0.5 µg/mL
2 | C#C[C@]1(CO)O[C@@H](n2cnc3c(N)nc(F)nc32)C[C@@H]1O [EFdA, 4’-ethynyl-2-fluoro-2’-deoxyadenosine] | – | > 50 µg/mL | No loss of drug content | –
